According to ChEMBL document CHEMBL3992505, “Optimization of substituted imidazobenzodiazepines as novel asthma treatments” (Eur J Med Chem, 2017):

What was measured:
[1] = tested on: Liver; assay: Metabolic stability in human liver microsomes assessed as compound remaining at 10 uM after 1 hr by LC-MS/MS analysis; assay type: ADME, microsome
Outline: (§1)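 Compound stability was measured in human or mouse liver microsomes as percent remaining after 1 h. Data came from two independent experiments, each run in triplicate.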

[2] = tested on: Liver; assay: Metabolic stability in mouse liver microsomes assessed as compound remaining at 10 uM after 1 hr by LC-MS/MS analysis; assay type: ADME, microsome; outline: as §1
[3] = Half life in human liver microsomes at 10 uM by LC-MS/MS analysis; assay type: ADME, microsome
[4] = (§2) Half life in mouse liver microsomes at 10 uM by LC-MS/MS analysis; assay type: ADME, microsome; conditions: liver microsomes
[5] = Cytotoxicity in HEK293 cells after 48 hrs by Cell-titer Glo reagent based assay; conditions: human, read-out: LD50
Outline: (§3)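 Cells (HEK293, HepG2 or BEAS2B) exposed to compounds at a range of concentrations for 48 h; viability read by Cell-Titer Glo luminescence. Normalized to DMSO (negative) and 3-dibutylamino-1-(4-hexyl-phenyl)-propan-1-one at 150 μM final in DMSO (positive).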

[6] = Cytotoxicity in human HepG2 cells after 48 hrs by Cell-titer Glo reagent based assay; conditions: read-out: LD50; outline: as §3
[7] = Cytotoxicity in human BEAS2B cells after 48 hrs by Cell-titer Glo reagent based assay; parameters: species or system BEAS-2B; conditions: read-out: LD50; outline: as §3
[8] = tested on: Mus musculus; assay: Neurotoxicity in Swiss Webster mouse assessed as induction of senorimotor impairment at 40 mg/kg, ip administered 10 mins prior to testing and measured for 3 mins at 10 to 60 mins after drug administration by rotarod method; assay type: toxicity, organism-based; conditions: in vivo
Outline: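 Swiss Webster mice, pre-trained at 15 rpm until they held on for 3 min at three consecutive sessions, were given a single i.p. dose of 40 mg/kg in 10% DMSO/40% propylene glycol/50% PBS. Rotarod at 15 rpm for 3 min at 10, 30 and 60 min after dosing. Falls before 3 min scored as fail, with time of fall recorded. N = 10, mean ± SEM. Vehicle and diazepam 5 mg/kg i.p. controls. Mice rested 2–3 days between doses.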

[9] = tested on: Liver; assay: as §2; assay type: ADME, microsome; conditions: microsomes, 10 µM
[10] = Solubility of the compound in PBS/1% DMSO at 10 uM; assay type: physicochemical; conditions: buffer
Outline: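 Solubility was judged at 10 μM in PBS containing 1% DMSO.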

[11] = Solubility of the compound in 50% PBS/40% propylene glycol/10% DMSO at 10 uM; assay type: physicochemical; conditions: buffer

Compound | Stability [1] | Stability [2] | half-life at 10 µM [3] | half-life at 10 µM [4] | CC50 at 48 h [5] | CC50 at 48 h [6] | CC50 at 48 h [7] | Activity [8] | t1/2 [9] | solubility [10] | solubility [11]
CCOC(=O)c1ncn2c1[C@@H]1CCCN1C(=O)c1cc(O)ccc1-2 | 91.7% | 91.1% | 11 h | 9 h | > 400 µM | > 400 µM | > 400 µM | Non-Toxic | – | – | –
[2H]C([2H])([2H])Oc1ccc2c(c1)C(=O)N1CCC[C@H]1c1c(C(=O)N(C)C)ncn1-2 | 96.3% | 83.1% | 13.3 h | 24.7 h | > 400 µM | > 400 µM | > 400 µM | Non-Toxic | – | – | –
[2H]C([2H])([2H])Oc1ccc2c(c1)C(=O)N1CCC[C@H]1c1c(C(=O)NC(C)(C)C)ncn1-2 | 95.6% | 9.4% | 7.15 h | – | > 200 µM | > 400 µM | > 400 µM | Toxic | 21.5 h | – | –
[2H]C([2H])([2H])Oc1ccc2c(c1)C(=O)N1CCC[C@H]1c1c(C(=O)NCC)ncn1-2 | 93.5% | 94.8% | 21.3 h | 4.55 h | > 400 µM | > 400 µM | > 400 µM | Non-Toxic | – | – | –
COc1ccc2c(c1)C(=O)N1CCC[C@H]1c1c(C(=O)O)ncn1-2 | 56.1% | 52.9% | 1.33 h | 1.22 h | > 400 µM | > 400 µM | > 400 µM | – | – | – | –
[2H]C([2H])([2H])Oc1ccc2c(c1)C(=O)N1CCC[C@H]1c1c(C(=O)NC3CC3)ncn1-2 | 88.1% | 94.1% | 30 h | – | > 200 µM | > 400 µM | > 400 µM | – | 0.295 h | – | –
[2H]C([2H])([2H])Oc1ccc2c(c1)C(=O)N1CCC[C@H]1c1c(C(=O)SC(C)(C)C)ncn1-2 | – | – | – | – | 16.8 µM | > 100 µM | > 100 µM | – | – | Insoluble | –
COc1ccc2c(c1)C(=O)N1CCC[C@H]1c1c(C(=O)NC3CC3)ncn1-2 | 79.9% | 91.3% | 13.1 h | – | > 200 µM | > 400 µM | > 400 µM | – | 0.222 h | – | –
[2H]C([2H])([2H])Oc1ccc2c(c1)C(=O)N1CCC[C@H]1c1c(C(=O)OCC)ncn1-2 | 92.8% | 85.5% | 14 h | 5.85 h | > 400 µM | > 400 µM | > 400 µM | – | – | – | –
[2H]C([2H])([2H])Oc1ccc2c(c1)C(=O)N1CCC[C@H]1c1c(C(=O)NC)ncn1-2 | 94.9% | 56.8% | 23.9 h | 1.29 h | > 100 µM | > 400 µM | > 400 µM | – | – | – | –
[2H]C([2H])([2H])Oc1ccc2c(c1)C(=O)N1CCC[C@H]1c1c(C(=O)OCC(C)C)ncn1-2 | 78.7% | 22.4% | 3.35 h | 0.448 h | > 100 µM | > 200 µM | > 200 µM | Toxic | – | – | –
CNC(=O)c1ncn2c1[C@@H]1CCCN1C(=O)c1cc(OC)ccc1-2 | 93.8% | 54.3% | 16.3 h | 1.08 h | > 100 µM | > 400 µM | > 400 µM | Toxic | – | – | –
CCOC(=O)c1ncn2c1[C@@H]1CCCN1C(=O)c1cc(OC)ccc1-2 | 99.1% | 85.4% | – | 5.3 h | > 400 µM | > 400 µM | > 400 µM | – | – | – | –
[2H]C([2H])([2H])Oc1ccc2c(c1)C(=O)N1CCC[C@H]1c1c(C(=O)O)ncn1-2 | 84.6% | 84.6% | 5.6 h | 4.71 h | > 400 µM | > 400 µM | > 400 µM | Non-Toxic | – | – | –
COC(=O)c1ncn2c1[C@@H]1CCCN1C(=O)c1cc(OC)ccc1-2 | 89.7% | 70.3% | 11.1 h | 2.15 h | > 400 µM | > 400 µM | > 400 µM | – | – | – | –
CC(C)(C)OC(=O)c1ncn2c1[C@@H]1CCCN1C(=O)c1cc(O)ccc1-2 | 90.6% | 46.6% | 9.65 h | 0.96 h | > 400 µM | > 400 µM | > 400 µM | – | – | – | –
COc1ccc2c(c1)C(=O)N1CCC[C@H]1c1c(C(=O)OCC(C)C)ncn1-2 | 77.8% | 13.4% | 2.82 h | 0.325 h | > 100 µM | > 200 µM | > 200 µM | – | – | – | Insoluble
[2H]C([2H])([2H])Oc1ccc2c(c1)C(=O)N1CCC[C@H]1c1c(C(=O)OC(C)(C)C)ncn1-2 | 91.9% | 17.6% | 16.9 h | 0.428 h | > 100 µM | > 400 µM | > 200 µM | – | – | – | –
COc1ccc2c(c1)C(=O)N1CCC[C@H]1c1c(C(=O)NC(C)(C)C)ncn1-2 | 92.8% | 4.2% | 3.23 h | – | > 200 µM | > 400 µM | > 400 µM | – | 10.4 h | – | –
CCNC(=O)c1ncn2c1[C@@H]1CCCN1C(=O)c1cc(OC)ccc1-2 | 90.7% | 50.1% | 12.2 h | – | > 400 µM | > 400 µM | > 400 µM | – | 4.72 h | – | –
[2H]C([2H])([2H])Oc1ccc2c(c1)C(=O)N1CCC[C@H]1c1c(C(=O)OC)ncn1-2 | 92.9% | 85.9% | 16.3 h | 4.75 h | > 400 µM | > 400 µM | > 400 µM | Toxic | – | – | –
[2H]C([2H])([2H])Oc1ccc2c(c1)C(=O)N1CCC[C@H]1c1c(C(=O)OC(C(F)(F)F)C(F)(F)F)ncn1-2 | 77.1% | 62.5% | 3.4 h | 1.82 h | > 200 µM | > 400 µM | > 400 µM | – | – | – | Insoluble
